Reference: PMC6945491 (Biomaterials, 2019)
pEC50: −log10 of the molar value.

How the values were obtained:
HIV-1ADA [1] = experiment: EC50 by HIV-1 RT activity in infected MDM; assay type: cell-based; conditions: Human immunodeficiency virus 1, 240 h, read-out: EC50 (RT activity)
Summary of the method: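 Human MDM (80,000 cells/well) pretreated 60 min with test compound or parent drug. Infected with HIV-1ADA at MOI 0.1 for 4 h, then cultured 10 days at the same drug concentration with half-medium changes every other day. Supernatant RT activity measured on day 10. EC50 fitted by sigmoidal 4-point logarithmic regression; triplicate.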

[2] = Pharmacokinetics and biodistribution in rats; conditions: single IM 75 mg/kg, after one day, limit of quantitation, data not shown
MDM = experiment: Drug uptake and 3TC-TP formation in MDM; assay type: cell-based, human; conditions: 100 μM, over 24 h
Summary of the method: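 Human monocytes differentiated 7–10 days in DMEM with 10% heat-inactivated pooled human serum and 1,000 U/ml M-CSF at 37°C, 5% CO2. MDM exposed to 100 μM nanoformulated prodrug or parent drug. At sampling, cells washed twice in PBS, scraped, counted and pelleted. Pellets extracted in methanol with sonication, then drug measured by LC-MS/MS. 3TC-TP quantified by an established protocol. Triplicate.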

HIV-1NL4–3-eGFP = experiment: EC50 by HIV-1 RT activity in infected CEM-CD4+ T cells; assay type: cell-based; conditions: Human immunodeficiency virus 1, T-cell, 240 h, read-out: EC50 (RT activity)
HIV-1ADA [3] = experiment: Long-term antiretroviral efficacy in MDM; assay type: cell-based; conditions: 8 h 100 μM, HIV-1ADA challenge
Summary of the method: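 MDM loaded 8 h with 100 μM test compound or parent drug, washed with PBS and kept drug-free with half-medium exchanges every other day. Challenged with HIV-1ADA (MOI 0.1) at days 1–30 after loading, then virus medium replaced. Ten days later medium RT activity was expressed as % of infected untreated cells. Cells fixed in 4% paraformaldehyde and HIV-1 p24 immunostained.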

Structure (SMILES): Nc1ccn([C@H]2CS[C@@H](CO)O2)c(=O)n1 [3TC, 2’,3’-Dideoxy-3’-Thiacytidine]
- pEC50 (HIV-1ADA [1]): 7.71
- drug levels in plasma and tissues [2]: ≤ 0.05 ng/mL
- intracellular drug concentration (MDM): < 0.5 μg/10^6 cells
- pEC50 (HIV-1NL4–3-eGFP): 7.45
- time of viral breakthrough after treatment (HIV-1ADA [3]): within one day
